Source: ChEMBL document CHEMBL1141960, “Synthesis and evaluation of novel 8,6-fused bicyclic peptidomimetic compounds as interleukin-1beta converting enzyme inhibitors” (Bioorg Med Chem Lett, 2005)

Legend:
[1] = target: Caspase-8 (Homo sapiens, UniProt Q14790); assay: Inhibitory activity against Caspase 8
[2] = target: T1, Caspase-3 (Homo sapiens, UniProt P42574); assay: Inhibitory activity against Caspase 3
T1 sequence (P42574 whole entry): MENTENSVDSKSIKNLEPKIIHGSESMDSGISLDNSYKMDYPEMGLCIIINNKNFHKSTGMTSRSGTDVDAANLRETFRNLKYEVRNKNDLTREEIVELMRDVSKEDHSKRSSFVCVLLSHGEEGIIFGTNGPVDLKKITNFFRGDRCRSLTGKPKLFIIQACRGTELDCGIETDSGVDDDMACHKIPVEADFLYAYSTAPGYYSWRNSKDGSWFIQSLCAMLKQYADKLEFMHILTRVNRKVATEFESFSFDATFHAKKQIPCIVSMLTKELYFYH

[3] = system: THP-1; assay: Inhibitory activity in THP1 whole cell assay measuring IL1-beta production; type: functional, cell-based; conditions: Homo sapiens
In short: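 Human monocytic THP-1 cells, 2 × 10^6/ml in RPMI 1640, preincubated 15 min with compound added from DMSO solutions (test range 1 nM to 10 μM) or without, then stimulated with LPS 1 μg/ml for 4 h total; cells spun down and IL-1β released into conditioned medium quantified by ELISA.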

[4] = target: T2, Caspase-1 (Homo sapiens, UniProt P29466); assay: Inhibitory activity against Caspase 1
T2 sequence (P29466 whole entry): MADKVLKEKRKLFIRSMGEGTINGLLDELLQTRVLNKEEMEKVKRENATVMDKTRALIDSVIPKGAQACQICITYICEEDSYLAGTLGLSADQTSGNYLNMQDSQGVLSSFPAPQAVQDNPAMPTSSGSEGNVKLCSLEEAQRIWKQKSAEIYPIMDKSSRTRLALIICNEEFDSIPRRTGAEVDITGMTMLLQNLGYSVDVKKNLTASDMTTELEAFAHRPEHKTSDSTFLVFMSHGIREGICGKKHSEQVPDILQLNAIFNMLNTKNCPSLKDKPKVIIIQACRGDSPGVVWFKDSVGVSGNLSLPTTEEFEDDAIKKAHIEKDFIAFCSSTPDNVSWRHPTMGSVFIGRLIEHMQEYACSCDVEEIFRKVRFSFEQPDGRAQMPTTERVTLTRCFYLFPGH

Caspase-8, sequence (Q14790 217-374 limits assumed): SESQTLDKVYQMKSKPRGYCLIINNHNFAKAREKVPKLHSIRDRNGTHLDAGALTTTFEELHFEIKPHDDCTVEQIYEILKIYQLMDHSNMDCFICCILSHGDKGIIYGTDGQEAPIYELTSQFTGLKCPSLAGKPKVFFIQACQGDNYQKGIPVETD
Caspase-8, sequence (Q14790 385-479 limits assumed): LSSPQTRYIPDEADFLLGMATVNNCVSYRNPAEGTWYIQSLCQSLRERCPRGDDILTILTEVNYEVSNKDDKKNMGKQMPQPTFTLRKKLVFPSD

SMILES	IC50 [1]	IC50 [2]	IC50 [3]	IC50 [4]
O=C1C[C@H](NC(=O)[C@@H]2CNC[C@@H]3CCCC[C@H](NC(=O)c4ccccc4)C(=O)N32)C(O)O1 (stereo partly specified)	384 nM	> 10000 nM	245 nM	10 nM
CC(=O)N1C[C@@H]2CCCC[C@H](NC(=O)c3ccccc3)C(=O)N2[C@H](C(=O)N[C@H]2CC(=O)OC2O)C1 (stereo partly specified)	481 nM	> 10000 nM	1260 nM	6 nM
O=C1C[C@H](NC(=O)[C@@H]2COC[C@@H]3C/C=C\C[C@H](NC(=O)c4nccc5ccccc45)C(=O)N32)C(O)O1 (stereo partly specified)	1590 nM	> 10000 nM	182 nM	3 nM
CS(=O)(=O)N1C[C@@H]2CCCC[C@H](NC(=O)c3ccccc3)C(=O)N2[C@H](C(=O)N[C@H]2CC(=O)OC2O)C1 (stereo partly specified)	384 nM	> 10000 nM	174 nM	6 nM
O=C1C[C@H](NC(=O)[C@@H]2CN(S(=O)(=O)c3ccccc3)C[C@@H]3CCCC[C@H](NC(=O)c4ccccc4)C(=O)N32)C(O)O1 (stereo partly specified)	106 nM	> 10000 nM	159 nM	2 nM
O=C1C[C@H](NC(=O)[C@@H]2CN(C(=O)OCc3ccccc3)C[C@@H]3C/C=C\C[C@H](NC(=O)c4nccc5ccccc45)C(=O)N32)C(O)O1 (stereo partly specified)	4 nM	> 10000 nM	154 nM	1 nM
CS(=O)(=O)N1C[C@@H]2CCCC[C@H](NC(=O)c3ccc4ccccc4c3)C(=O)N2[C@H](C(=O)N[C@H]2CC(=O)OC2O)C1 (stereo partly specified)	283 nM	> 10000 nM	46 nM	1 nM
O=C1C[C@H](NC(=O)[C@@H]2COC[C@@H]3C/C=C\C[C@H](NC(=O)c4ccc(C(F)(F)F)cc4)C(=O)N32)C(O)O1 (stereo partly specified)	6450 nM	> 10000 nM	–	135 nM
O=C1C[C@H](NC(=O)[C@@H]2COC[C@@H]3C/C=C\C[C@H](NC(=O)c4cccc(Cl)c4)C(=O)N32)C(O)O1 (stereo partly specified)	1550 nM	> 10000 nM	118 nM	7 nM
O=C1C[C@H](NC(=O)[C@@H]2COC[C@@H]3C/C=C\C[C@H](NC(=O)c4ccccc4Cl)C(=O)N32)C(O)O1 (stereo partly specified)	448 nM	> 10000 nM	–	33 nM
O=C1C[C@H](NC(=O)[C@@H]2CN(C(=O)OCc3ccccc3)C[C@@H]3C/C=C\C[C@H](NC(=O)c4ccc5ccccc5c4)C(=O)N32)C(O)O1 (stereo partly specified)	5 nM	4850 nM	106 nM	1 nM
O=C1C[C@H](NC(=O)[C@@H]2CN(S(=O)(=O)c3ccccc3)C[C@@H]3CCCC[C@H](NC(=O)c4nccc5ccccc45)C(=O)N32)C(O)O1 (stereo partly specified)	160 nM	> 10000 nM	87 nM	1 nM
O=C1C[C@H](NC(=O)[C@@H]2COC[C@@H]3CCCC[C@H](NC(=O)c4cc5ccccc5s4)C(=O)N32)C(O)O1 (stereo partly specified)	429 nM	> 10000 nM	178 nM	1 nM
CS(=O)(=O)N1C[C@@H]2CCCC[C@H](NC(=O)c3nccc4ccccc34)C(=O)N2[C@H](C(=O)N[C@H]2CC(=O)OC2O)C1 (stereo partly specified)	917 nM	> 10000 nM	168 nM	1 nM
O=C1C[C@H](NC(=O)[C@@H]2COC[C@@H]3CCCC[C@H](NC(=O)c4ccc5ccccc5c4)C(=O)N32)C(O)O1 (stereo partly specified)	911 nM	> 10000 nM	60 nM	1 nM
O=C1C[C@H](NC(=O)[C@@H]2COC[C@@H]3C/C=C\C[C@H](NC(=O)c4ccccc4)C(=O)N32)C(O)O1 (stereo partly specified)	7900 nM	> 10000 nM	–	130 nM
O=C1C[C@H](NC(=O)[C@@H]2COC[C@@H]3CCCC[C@H](NC(=O)c4nccc5ccccc45)C(=O)N32)C(O)O1 (stereo partly specified)	264 nM	> 10000 nM	101 nM	1 nM
CN1C[C@@H]2CCCC[C@H](NC(=O)c3ccccc3)C(=O)N2[C@H](C(=O)N[C@H]2CC(=O)OC2O)C1 (stereo partly specified)	247 nM	> 10000 nM	1820 nM	5 nM
O=C1C[C@H](NC(=O)[C@@H]2CN(C(=O)Nc3ccccc3)C[C@@H]3CCCC[C@H](NC(=O)c4ccccc4)C(=O)N32)C(O)O1 (stereo partly specified)	601 nM	> 10000 nM	1690 nM	5 nM
O=C1C[C@H](NC(=O)[C@@H]2COC[C@@H]3C/C=C\C[C@H](NC(=O)c4ccccc4C(F)(F)F)C(=O)N32)C(O)O1 (stereo partly specified)	670 nM	> 10000 nM	–	50 nM
O=C1C[C@H](NC(=O)[C@@H]2CN(S(=O)(=O)c3ccccc3)C[C@@H]3CCCC[C@H](NC(=O)c4ccc5ccccc5c4)C(=O)N32)C(O)O1 (stereo partly specified)	50 nM	> 10000 nM	153 nM	1 nM
O=C1C[C@H](NC(=O)[C@@H]2CN(C(=O)OCc3ccccc3)C[C@@H]3C/C=C\C[C@H](NC(=O)c4ccccc4)C(=O)N32)C(O)O1 (stereo partly specified)	13 nM	3260 nM	125 nM	1 nM
O=C1C[C@H](NC(=O)[C@@H]2COC[C@@H]3C/C=C\C[C@H](NC(=O)c4ccc(Cl)cc4)C(=O)N32)C(O)O1 (stereo partly specified)	3770 nM	> 10000 nM	–	74 nM
O=C1C[C@H](NC(=O)[C@@H]2COC[C@@H]3C/C=C\C[C@H](NC(=O)c4ccc5ccccc5c4)C(=O)N32)C(O)O1 (stereo partly specified)	2590 nM	> 10000 nM	62 nM	3 nM
O=C1C[C@H](NC(=O)[C@@H]2COC[C@@H]3C/C=C\C[C@H](NC(=O)c4cc5ccccc5s4)C(=O)N32)C(O)O1 (stereo partly specified)	1600 nM	> 10000 nM	57 nM	3 nM
O=C1C[C@H](NC(=O)[C@@H]2COC[C@@H]3C/C=C\C[C@H](NC(=O)c4cccc(C(F)(F)F)c4)C(=O)N32)C(O)O1 (stereo partly specified)	4190 nM	> 10000 nM	132 nM	9 nM
O=C1C[C@H](NC(=O)[C@@H]2CN(C(=O)c3ccccc3)C[C@@H]3CCCC[C@H](NC(=O)c4ccccc4)C(=O)N32)C(O)O1 (stereo partly specified)	38 nM	8070 nM	1420 nM	7 nM
O=C1C[C@H](NC(=O)[C@@H]2CNC[C@@H]3CCCC[C@H](NC(=O)c4ccc5ccccc5c4)C(=O)N32)C(O)O1 (stereo partly specified)	506 nM	> 10000 nM	75 nM	1 nM
O=C1C[C@H](NC(=O)[C@@H]2CNC[C@@H]3CCCC[C@H](NC(=O)c4nccc5ccccc45)C(=O)N32)C(O)O1 (stereo partly specified)	595 nM	> 10000 nM	156 nM	1 nM
